Inconclusive results are not listed.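 Rule for the calls, unless noted: active = cell viability at or below a set limit in both duplicate runs, the limit being the all-compound median minus 4 SD (cut at about 23% in these data, passing the limit was not always enough); inconclusive = no clear call, values can overlap the other calls; inactive = the rest.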
Assays:
[1] = S. cerevisiae growth inhibition in permissive medium (OD615), pilot counter-assay for S. cerevisiae lifespan shortening project, permissive growth control (AID 705;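 active = growth inhibition above 25% in both replicates, a cutoff set 3 SD above the mean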); details: OD615, 24 h, at 10 µM, hits give high values
How it was run: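 assay system = Saccharomyces cerevisiae strain carrying genetically modified DeaD replicative-lifespan system | technique = absorbance (optical density) at 615 nm | buffer or medium = permissive raffinose/galactose medium | timing = cells pre-grown 4 h, then 24 h compound exposure, 30 °C humidified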

[2] = S. cerevisiae growth inhibition in restrictive medium, OD615, pilot screen, restrictive growth control, yeast lifespan reduction project (AID 706;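 active = growth inhibition above a set limit, 3 SD over mean compound inhibition, in both replicates, cut at about 43% in these data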;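 note: modified DeaD lifespan yeast strain shifted to restrictive glucose medium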); details: OD615, 48 h, at 10 µM, hits give high values
How it was run: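 System: modified S. cerevisiae. Buffer or medium: CSMM-D glucose medium. Incubation: 4 h pre-growth plus 48 h compound exposure, 30 °C. Detection: absorbance (optical density) measured at 615 nm.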

[3] = doxorubicin toxicity protection in MRP-1 cells – H69AR cells, CellTiter-Glo, duplicate, MRP-1 activator project, pilot screen (AID 807;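 active = viability increase at or above a cutoff of the median across tested compounds plus 3 SD, cut at about 8.5% in these data, passing the limit was not always enough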;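 note: compound pretreatment 18-22 h then 72 h combined with doxorubicin; 0% = doxorubicin alone and 100% = vehicle without doxorubicin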); details: H69AR viability with doxorubicin, CellTiter-Glo luminescence; at 10 µM; hits give high values
[4] = viability of HCT116 without oncogenic beta-catenin – human colon tumor cells, pilot screen (AID 823); details: HCT116 beta-catenin knockout viability, CellTiter-Glo, 60 h; at 10 µM; hits give low values;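 note: 0% = wells killed by 20 µM Hyamine and 100% = untreated DMSO cell wells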
[5] = viability of PTEN-null HCT116 cells – cell-based, HCT116 clonal line, CellTiter-Glo, pilot screen (AID 824;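 active = viability at or below 27.92% in each of two runs, the all-compound median minus 4 SD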;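 note: 0% = 20 µM Hyamine control and 100% = vehicle cell control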); details: HCT116 PTEN-deleted viability, 60 h, at 10 µM, hits give low values
[6] = RAM pathway blockade in budding yeast – dse1pr::URA3 reporter, 5-FOA selection, pilot screen (AID 869;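 active = inhibition over a set limit, the all-compound mean plus 3 SD, in both replicate runs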;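 note: 0% = DMSO wells with no growth and 100% = 10 µM 1-NA-PP1 with full growth; RAM network block rescues cells from 5-FOA so hits raise OD615 growth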); details: S. cerevisiae dse1pr::URA3 5-FOA growth, OD615, 2 d; at 10 µM; hits give high values; strain carries analog-sensitive mutant Cbk1 kinase
[7] = RAM signaling pathway blockade in yeast – S. cerevisiae, Pdr1DBD-CYC8 efflux-inhibited sensitized strain, primary screen (AID 1298;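 active = RAM network inhibition above 8.4% in each of two replicates, 3 SD over the compound average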;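 note: 0% = DMSO untreated cells without growth and 100% = 10 µM 1-NA-PP1 full growth; higher means more yeast growth rescued from 5-FOA killing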); details: S. cerevisiae cbk1-as DSE1-URA3 strain, 5-FOA growth OD615, 2 d; at 50 µM; hits give high values

CCC(=O)Nc1ccc(S(=O)(=O)N2CCc3ccccc3C2)cc1
inactive: growth inhibition [1] -7.58% | growth inhibition [2] -3.42% | viability increase [3] -3.43% | viability [4] 89.1% | viability [5] 90.1% | inhibition [6] 0.395% | RAM network inhibition [7] 10%

CC(=O)NCC(=O)OCC(=O)c1ccc(C)c(C)c1
inactive: growth inhibition [1] -7.93% | growth inhibition [2] -2.07% | viability increase [3] -1.39% | viability [4] 88.8% | viability [5] 95.1% | inhibition [6] 0.75% | RAM network inhibition [7] -0.41%

CCOc1ccc2nc(NC(=O)COC)sc2c1
inactive: growth inhibition [1] -7.05% | growth inhibition [2] -13.8% | viability increase [3] 0.64% | viability [4] 102% | viability [5] 102% | inhibition [6] 1.05% | RAM network inhibition [7] 1.66%

Cc1nccc2[nH]c(=O)c(C(=O)NC3CCN(Cc4ccccc4)CC3)cc12
inactive: growth inhibition [1] -0.105% | growth inhibition [2] -8.34% | viability increase [3] -3.81% | viability [4] 104% | viability [5] 93.9% | inhibition [6] 1.82% | RAM network inhibition [7] 7.9%

Cc1ccccc1Cn1c(=O)[nH]c2ccccc21
inactive: growth inhibition [1] -1.87% | growth inhibition [2] 4.58% | viability increase [3] 0.06% | viability [4] 96.5% | viability [5] 88.5% | inhibition [6] 1.9% | RAM network inhibition [7] 4.55%

O=C(NCCc1ccc(Cl)cc1)C1CC(=O)N(C2CCCCC2)C1 (stereo not drawn)
inactive: growth inhibition [1] -4.04% | growth inhibition [2] -5.98% | viability increase [3] -0.99% | viability [4] 94.6% | viability [5] 101% | inhibition [6] 1.06% | RAM network inhibition [7] 0.58%

Oc1ccccc1CNc1nc2ccccc2n1CCN1CCCCC1
inactive: growth inhibition [1] -15.8% | growth inhibition [2] -9.88% | viability increase [3] -8.6% | viability [4] 52.5% | viability [5] 48.8% | inhibition [6] 2.86% | RAM network inhibition [7] 1.77%

CCOC(=O)CNC(=O)Cn1cnc2sc(C)c(S(=O)(=O)N3CCC(C)CC3)c2c1=O
inactive: growth inhibition [1] -5.06% | growth inhibition [2] -1.62% | viability increase [3] -2.55% | viability [4] 94% | viability [5] 93.6% | inhibition [6] 0.32% | RAM network inhibition [7] 4.1%

CCc1ccccc1NC1c2ccccc2C(=O)N1c1cc(C)ccn1 (stereo not drawn)
inactive: growth inhibition [1] -12.1% | growth inhibition [2] -4.82% | viability increase [3] -1.63% | viability [4] 99.1% | viability [5] 101% | inhibition [6] 1.82% | RAM network inhibition [7] 11.4%

Cn1c(NCc2ccccc2Cl)nc2ccccc21
inactive: growth inhibition [1] -5.4% | growth inhibition [2] -11.6% | viability increase [3] 0.98% | viability [4] 97.5% | viability [5] 92.8% | inhibition [6] 0.3% | RAM network inhibition [7] 1.78%

O=C(NCc1ccc(Cl)cc1)c1cccnc1
inactive: growth inhibition [1] -1.45% | growth inhibition [2] 9.27% | viability increase [3] -0.63% | viability [4] 92.8% | viability [5] 93.6% | inhibition [6] 1.8% | RAM network inhibition [7] 0.15%

CC(=O)N1CSCC1C(=O)N1CCN(c2ccc(N3CCOCC3)nn2)CC1 (stereo not drawn)
inactive: growth inhibition [1] 5.2% | growth inhibition [2] 12.4% | viability increase [3] -0.66% | viability [4] 103% | viability [5] 95.1% | inhibition [6] 1.55% | RAM network inhibition [7] 0.26%

COc1cccc(-c2nc(CS(=O)CC(=O)NCc3ccccc3)c(C)o2)c1 (stereo not drawn)
inactive: growth inhibition [1] -9.55% | growth inhibition [2] -15.4% | viability increase [3] 1.16% | viability [4] 99.5% | viability [5] 96.2% | inhibition [6] 1.11% | RAM network inhibition [7] 4.44%

COc1cc2[nH]c(=O)n(CCCCCC(=O)NCCCN3CCOCC3)c(=O)c2cc1OC
inactive: growth inhibition [1] -9.12% | growth inhibition [2] -24.8% | viability increase [3] -1.27% | viability [4] 97.8% | viability [5] 89.6% | inhibition [6] 0.585% | RAM network inhibition [7] -0.68%

COC(=O)c1ccsc1NC(=O)C1=COCCO1
inactive: growth inhibition [1] -9% | growth inhibition [2] -1.36% | viability increase [3] -0.42% | viability [4] 106% | viability [5] 102% | inhibition [6] 0.91% | RAM network inhibition [7] 2.35%

O=C(NCCCN1CCC(Cc2ccccc2)CC1)C1CCC(=O)N1C1CCCC1 (stereo not drawn)
inactive: growth inhibition [1] 0.095% | growth inhibition [2] 10.8% | viability increase [3] -0.92% | viability [4] 79.7% | viability [5] 96.9% | inhibition [6] 0.3% | RAM network inhibition [7] 1.85%

CCOC(=O)/C=C/S(=O)(=O)c1ccc(NC(C)=O)cc1
inactive: growth inhibition [1] -24.4% | growth inhibition [2] -13.2% | viability increase [3] -7.51% | viability [4] 82.4% | viability [5] 93.5% | inhibition [6] 0.03% | RAM network inhibition [7] 5.29%

Cc1ccc(-n2nnc3c(=O)n(Cc4cccc(C)c4)cnc32)cc1
inactive: growth inhibition [1] -5.14% | growth inhibition [2] -6.1% | viability increase [3] 1.15% | viability [4] 99.9% | viability [5] 93.7% | inhibition [6] 2.65% | RAM network inhibition [7] 1.34%

CCCCC(CC)C(=O)NCCCN1CCN(CCCNC(=O)C(CC)CCCC)CC1 (stereo not drawn)
inactive: growth inhibition [1] -6.17% | growth inhibition [2] 2.97% | viability increase [3] -1.81% | viability [4] 87.3% | viability [5] 90.6% | inhibition [6] -0.16% | RAM network inhibition [7] 2.42%

CSc1ccc(S(=O)(=O)N2CCN(Cc3ccc4c(c3)OCO4)CC2)cc1
inactive: growth inhibition [1] -2.74% | growth inhibition [2] 14.3% | viability increase [3] -4.46% | viability [4] 88.1% | viability [5] 86.3% | inhibition [6] 0.865% | RAM network inhibition [7] 6.37%

CCOc1cccc(C(=O)Nc2nnc(-c3ccco3)s2)c1
inactive: growth inhibition [1] -7.86% | growth inhibition [2] -7.51% | viability increase [3] -0.2% | viability [4] 103% | viability [5] 104% | inhibition [6] 3.44% | RAM network inhibition [7] 2.28%

CCOc1ccc(C(=O)c2nc3c(n2O)CCCC3)cc1
inactive: growth inhibition [1] -15% | growth inhibition [2] -7.18% | viability increase [3] 0.17% | viability [4] 91.1% | viability [5] 103% | inhibition [6] 1.41% | RAM network inhibition [7] -0.74%

CC(=O)c1sc(N2C(=O)c3oc4ccccc4c(=O)c3C2c2ccc(C)o2)nc1C (stereo not drawn)
inactive: growth inhibition [1] 3.87% | growth inhibition [2] 6.34% | viability increase [3] -3.31% | viability [4] 96.1% | viability [5] 94.3% | inhibition [6] 1.98% | RAM network inhibition [7] -0.52%

Cc1ccc(-n2c(C)cc(C(=O)OCC(=O)N(C)C3CCS(=O)(=O)C3)c2C)cc1 (stereo not drawn)
inactive: growth inhibition [1] -15.9% | growth inhibition [2] -17.3% | viability increase [3] -1.95% | viability [4] 91.7% | viability [5] 91.1% | inhibition [6] 0.955% | RAM network inhibition [7] 8.11%

From PubChem BioAssay
